Reference: ChEMBL document CHEMBL1135822, “Novel potent AMPA/kainate receptor antagonists: synthesis and anticonvulsant activity of a series of 2-[(4-alkylsemicarbazono)-(4-amino-phenyl)methyl]-4,5-methylenedioxyphenylacetic acid alkyl esters” (J Med Chem, 2002)
Blank lines part the entries; values can stand above or below the compound they belong to.

Columns and labels:
Mus musculus [1] = organism: Mus musculus; test: Anticonvulsant activity against audiogenic seizures in DBA/2 mice in clonic phase.; format: functional
Outline: (§1)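 DBA/2 mice (8–12 g, 22–25 days), groups of 10, given ip doses of 3.3–200 µmol/kg in 50% DMSO/50% saline. Auditory stimulation 30 min later after 60 s habituation under a dome. Incidence of each seizure phase scored. ED50 by Litchfield–Wilcoxon, at least 32 animals, 95% confidence limits.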

[2] = Anticonvulsant activity against audiogenic seizures in DBA/2 mice in tonic phase; format: functional; conditions: Mus musculus; outline: as §1
[3] = Toxicity assessed by Rotarod test (locomotor deficit) in mice.; format: organism-based; conditions: mouse, in vivo
Outline: (§2)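 Male Swiss mice (20–26 g), groups of 10, trained on a 3-cm rotarod at 8 rpm. Tested 30 min after ip dosing; impairment defined as failure to stay on for 2 min. TD50 by Litchfield–Wilcoxon, at least 32 animals, 95% confidence limits.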

[4] = Protective index as the ratio of TD50 to ED50 (from the clonic phase of the audiogenic seizures).; conditions: for selectivity ratio: read-out: PI
Outline: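 Ratio of rotarod TD50 to ED50 from the clonic phase of audiogenic seizures in DBA/2 mice, both after ip dosing.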

[5] = Partition coefficient (logP); format: physicochemical; conditions: octanol/water
Outline: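 log P calculated with XLOGP 2.0, not measured.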

[6] = Locomotion assessed by Rotarod test in mice; format: organism-based; conditions: mouse, in vivo; outline: as §2
[7] = Protective index as the ratio of TD50 value to that of ED50 value (from the clonic phase of the audiogenic seizures).; format: functional
Outline: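 PI = TD50/ED50. TD50 from rotarod (3 cm, 8 rpm; failure to stay on for 2 min) in male Swiss mice 30 min after ip dosing; ED50 from clonic phase of audiogenic seizures in DBA/2 mice 30 min after ip dosing (50% DMSO/saline). Both by Litchfield–Wilcoxon, ≥32 animals each.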

Rattus norvegicus [8] = organism: Rattus norvegicus; test: Percentage reduction of ATPA evoked currents at a concentration of 100 uM in cerebellar neurons
Mus musculus [9] = test: Anticonvulsant activity against AMPA induced seizures in DBA/2 mice after intracerebro ventricular administration at the CD97 for clonus (9.7 nmol) (95% confidence limits); format: functional; conditions: central
Mus musculus [10] = test: Anticonvulsant activity against AMPA induced seizures in DBA/2 mice after intracerebro ventricular administration at the CD97 for tonus (11.7 nmol) (95% confidence limits); format: functional; conditions: central
Mus musculus [11] = test: Anticonvulsant activity against KA induced seizures in DBA/2 mice at a dose of 32 mg/kg at CD97 after intraperitoneal administration (95% confidence limits); format: functional; conditions: ip
Mus musculus [12] = organism: Mus musculus; test: Anticonvulsant activity against MES induced seizures in swiss mice in tonic phase (95% confidence limits); format: functional
Outline: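 Swiss mice dosed ip in 50% DMSO/50% saline, then shocked via ear-clip electrodes (50 mA, 20 ms pulse width, 35 Hz, 400 ms). Protection defined as abolition of tonic hindlimb extension. Four to five doses, 8–10 mice each; ED50 by Litchfield–Wilcoxon with 95% confidence limits.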

Mus musculus [13] = organism: Mus musculus; test: Anticonvulsant activity against PTZ induced seizures in swiss mice in clonic phase (95% confidence limits); format: functional
Mus musculus [14] = test: Anticonvulsant activity against audiogenic seizures in DBA/2 mice in clonic phase after 120 min intraperitoneal administration (95% confidence limit in parentheses); format: functional; conditions: ip, 2 h
Outline: (§3)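 Time course: DBA/2 mice (8–12 g, 22–25 days) dosed ip in 50% DMSO/50% saline and challenged with sound 15 to 120 min after dosing. Clonic phase scored; ED50 in µmol/kg by Litchfield–Wilcoxon with 95% confidence limits. Between-compound differences at each time by Litchfield–Wilcoxon (*p<0.05, **p<0.01).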

Mus musculus [15] = test: Anticonvulsant activity against audiogenic seizures in DBA/2 mice in clonic phase after 15 min intraperitoneal administration (95% confidence limit in parentheses); format: functional; conditions: ip, 0.25 h; outline: as §3
Mus musculus [16] = test: Anticonvulsant activity against audiogenic seizures in DBA/2 mice in clonic phase after 30 min intraperitoneal administration (95% confidence limit in parentheses)**indicates p<0.01; format: functional; conditions: ip, 0.5 h
Outline: (§4)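 DBA/2 mice (8–12 g, 22–25 days old), genetically sound-susceptible, groups of 10. Dosed ip (0.1 mL/10 g) as fresh solution in 50% DMSO/50% saline, doses 3.3-200 μmol/kg; auditory stimulation after 60 s habituation under dome, at 30 min (time-course: 15–120 min post-dose).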

Mus musculus [17] = test: Anticonvulsant activity against audiogenic seizures in DBA/2 mice in clonic phase after 45 min intraperitoneal administration (95% confidence limit in parentheses)**indicates p<0.01; format: functional; conditions: ip, 0.75 h; outline: as §4
Mus musculus [18] = test: Anticonvulsant activity against audiogenic seizures in DBA/2 mice in clonic phase after 60 min intraperitoneal administration (95% confidence limit in parentheses)**indicates p<0.01; format: functional; conditions: ip, 1 h; outline: as §4
Mus musculus [19] = test: Anticonvulsant activity against audiogenic seizures in DBA/2 mice in clonic phase after 90 min intraperitoneal administration (95% confidence limit in parentheses)*indicates p<0.05; format: functional; conditions: ip, 1.5 h; outline: as §3
Mus musculus [20] = organism: Mus musculus; test: Anticonvulsant activity against audiogenic seizures in DBA/2 mice in tonic phase (95% confidence limit in parentheses); format: functional; outline: as §4
Rattus norvegicus [21] = organism: Rattus norvegicus; test: Percentage reduction of ATPA evoked currents at a concentration of 100 uM in cerebellar neurons; remark: listed apart in the source
Rattus norvegicus [22] = organism: Rattus norvegicus; test: Percentage reduction of KA (kainate) evoked currents at a concentration of 100 uM in cerebellar neurons
Rattus norvegicus [23] = organism: Rattus norvegicus; test: as above; remark: listed apart in the source
[24] = Percentage reduction of ATPA evoked currents at a concentration of 100 uM in cerebellar neurons; format: functional
Outline: (§5)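 Whole-cell voltage clamp of rat cerebellar granule neurons cultured 7 days (7–8-day-old Sprague–Dawley pups; Ara-C 10 µM from 24 h). External solution pH 7.4. KA or ATPA and test agent all applied at 100 µM by Y-tube, DMSO final below 1%. Mean ± SE of at least 10 cells.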

[25] = Percentage reduction of KA (kainate) evoked currents at a concentration of 100 uM in cerebellar neurons; format: functional; outline: as §5

SMILES: CNC(=O)N1N=C(c2ccc(N)cc2)c2cc3c(cc2CC1=O)OCO3
- TD50 [6]: 48.6 µmol/kg
- PI [7]: 3.9
- logP ([5]; read-out: logP): 1.99
- Reduction (Rattus norvegicus [8]): 50%

SMILES: CCNC(=O)N1N=C(c2ccc(N)cc2)c2cc3c(cc2CC1=O)OCO3
- TD50 [3]: 134 µmol/kg
- selectivity ratio [4]: 3.8
- logP ([5]; read-out: logP): 2.41

SMILES: CC1=NN=C(c2ccc(N)cc2)c2cc3c(cc2C1)OCO3 [GYKI-52466]
- selectivity ratio [4]: 2.1
- logP ([5]; read-out: logP): 3.51
- Reduction (Rattus norvegicus [8]): 45%
- Reduction (Rattus norvegicus [23]): 47%

SMILES: CCCCNC(=O)N1N=C(c2ccc(N)cc2)c2cc3c(cc2CC1=O)OCO3
- TD50 [3]: 108 µmol/kg
- selectivity ratio [4]: 2.8
- logP ([5]; read-out: logP): 3.34

SMILES: CCNC(=O)N/N=C(\c1ccc(N)cc1)c1cc2c(cc1CC(=O)OCC)OCO2
- ED50 (Mus musculus [1]): 84.4 µmol/kg
- ED50 [2]: 60.8 µmol/kg
- TD50 [3]: 227 µmol/kg
- selectivity ratio [4]: 2.7
- logP ([5]; read-out: logP): 3.31

SMILES: Nc1ccc(C2=NNC(=O)Cc3cc4c(cc32)OCO4)cc1
- selectivity ratio [4]: 6.3
- logP ([5]; read-out: logP): 2.58
- Reduction (Rattus norvegicus [8]): 94%

SMILES: CCCNC(=O)N1N=C(c2ccc(N)cc2)c2cc3c(cc2CC1=O)OCO3
- TD50 [3]: 182 µmol/kg
- selectivity ratio [4]: 2.6
- logP ([5]; read-out: logP): 2.77

SMILES: CCCCNC(=O)N/N=C(\c1ccc(N)cc1)c1cc2c(cc1CC(=O)OC)OCO2
- ED50 (Mus musculus [1]): 65 µmol/kg
- ED50 [2]: 38.2 µmol/kg
- TD50 [3]: 188 µmol/kg
- selectivity ratio [4]: 2.9
- logP ([5]; read-out: logP): 3.81

SMILES: CCCNC(=O)N/N=C(\c1ccc(N)cc1)c1cc2c(cc1CC(=O)OC)OCO2
- ED50 (Mus musculus [1]): 57.1 µmol/kg
- ED50 [2]: 42.8 µmol/kg
- TD50 [3]: 177 µmol/kg
- selectivity ratio [4]: 3.1
- logP ([5]; read-out: logP): 3.24

SMILES: CCCOC(=O)Cc1cc2c(cc1/C(=N/NC(=O)NCC)c1ccc(N)cc1)OCO2
- ED50 (Mus musculus [1]): 55.5 µmol/kg
- ED50 [2]: 40.3 µmol/kg
- TD50 [3]: 187 µmol/kg
- selectivity ratio [4]: 3.4
- logP ([5]; read-out: logP): 3.67

SMILES: CCCCOC(=O)Cc1cc2c(cc1/C(=N/NC(=O)NCC)c1ccc(N)cc1)OCO2
- ED50 (Mus musculus [1]): 53.1 µmol/kg
- ED50 [2]: 38.7 µmol/kg
- TD50 [3]: 117 µmol/kg
- selectivity ratio [4]: 2.2
- logP ([5]; read-out: logP): 4.24

Further lines, with some results ahead:

- logP ([5]; read-out: logP): 3.81
SMILES: CCCCOC(=O)Cc1cc2c(cc1/C(=N/NC(=O)NC)c1ccc(N)cc1)OCO2
- ED50 (Mus musculus [1]): 66.2 µmol/kg
- ED50 [2]: 39.8 µmol/kg
- TD50 [3]: 179 µmol/kg
- selectivity ratio [4]: 2.7

- logP ([5]; read-out: logP): 3.24
SMILES: CCCOC(=O)Cc1cc2c(cc1/C(=N/NC(=O)NC)c1ccc(N)cc1)OCO2
- ED50 (Mus musculus [1]): 18 µmol/kg
- ED50 [2]: 8.93 µmol/kg
- TD50 [3]: 68.5 µmol/kg
- selectivity ratio [4]: 3.8

- logP ([5]; read-out: logP): 1.82
SMILES: CNC(=O)NC(=O)Cc1cc2c(cc1C(=O)c1ccc(N)cc1)OCO2
- ED50 (Mus musculus [1]): 39.5 µmol/kg
- ED50 [2]: 28.9 µmol/kg
- TD50 [3]: 134 µmol/kg
- selectivity ratio [4]: 3.4

- logP [5]: 2.46
SMILES: CNC(=O)N/N=C(\c1ccc(N)cc1)c1cc2c(cc1CC(=O)OC)OCO2 (stereo in doubt; 10)
- ED50 (Mus musculus [9]): 13.9 µmol/kg
- ED50 (Mus musculus [10]): 8.9 µmol/kg
- ED50 (Mus musculus [11]): 16.6 µmol/kg
- ED50 (Mus musculus [12]): 15.7 µmol/kg
- ED50 (Mus musculus [13]): 14.7 µmol/kg
- ED50 (Mus musculus [14]): 36.8 µmol/kg
- ED50 (Mus musculus [15]): 24.1 µmol/kg
- ED50 (Mus musculus [16]): 7.87 µmol/kg
- ED50 (Mus musculus [17]): 7.75 µmol/kg
- TD50 [6]: 28.3 µmol/kg
- PI [4]: 3.6
- ED50 (Mus musculus [18]): 10.2 µmol/kg
- ED50 (Mus musculus [19]): 25.5 µmol/kg
- ED50 (Mus musculus [20]): 4.62 µmol/kg
- Reduction (Rattus norvegicus [21]): 75%
- Reduction (Rattus norvegicus [22]): 60%

- logP ([5]; read-out: logP): 2.89
SMILES: CCOC(=O)Cc1cc2c(cc1/C(=N/NC(=O)NC)c1ccc(N)cc1)OCO2
- ED50 (Mus musculus [1]): 28.8 µmol/kg
- ED50 [2]: 10.9 µmol/kg
- TD50 [3]: 95.1 µmol/kg
- selectivity ratio [4]: 3.3

- logP ([5]; read-out: logP): 2.89
SMILES: CCNC(=O)N/N=C(\c1ccc(N)cc1)c1cc2c(cc1CC(=O)OC)OCO2
- ED50 (Mus musculus [1]): 30.3 µmol/kg
- ED50 [2]: 32.8 µmol/kg
- TD50 [3]: 113 µmol/kg
- selectivity ratio [4]: 3.7

- logP ([5]; read-out: logP): 2.68
SMILES: COC(=O)Cc1cc2c(cc1Cc1ccc(N)cc1)OCO2
- ED50 (Mus musculus [1]): 54.3 µmol/kg
- ED50 [2]: 47.7 µmol/kg
- TD50 [3]: 169 µmol/kg
- selectivity ratio [4]: 3.1

- logP ([5]; read-out: logP): 2.99
SMILES: CNC(=O)N/N=C(\c1ccc(N)cc1)c1cc2c(cc1CC(=O)OC)OCO2 (stereo in doubt; 29)
- ED50 (Mus musculus [1]): 10.4 µmol/kg
- ED50 [2]: 9.51 µmol/kg
- TD50 [3]: 38.6 µmol/kg
- selectivity ratio [4]: 3.7

- logP ([5]; read-out: logP): 1.09
SMILES: CNC(=O)NC(=O)Cc1ccc2c(c1)OCO2
- ED50 (Mus musculus [1]): 87.8 µmol/kg
- ED50 [2]: 74.4 µmol/kg
- TD50 [3]: 219 µmol/kg
- selectivity ratio [4]: 2.5

- logP ([5]; read-out: logP): 2.23
SMILES: CNC(=O)NC(=O)Cc1cc2c(cc1Cc1ccc(N)cc1)OCO2
- Reduction [24]: 32%
- Reduction [25]: 54%
- ED50 (Mus musculus [1]): 9.28 µmol/kg
- ED50 [2]: 7.65 µmol/kg
- TD50 [3]: 33.3 µmol/kg
- selectivity ratio [4]: 3.6
